Measurements reported in ChEMBL document CHEMBL5226313, “Discovery of an Orally Efficacious MYC Inhibitor for Liver Cancer Using a GNMT-Based High-Throughput Screening System and Structure-Activity Relationship Analysis” (J Med Chem, 2021).
Calls of active or inactive are those of the source. The calls are words filed in the database; no cut-off is given here.

Legend:
[1] = biological target: T1, Glycine N-methyltransferase (Homo sapiens) (UniProt Q14749); assay: Induction of GNMT in human H7GPL cells assessed as fold increase in promoter-driven luciferase reporter expression at 2.5 uM measured after 24 hrs by luminescence assay relative to control; type: cell-based; details: filed as activator
T1 sequence (whole entry): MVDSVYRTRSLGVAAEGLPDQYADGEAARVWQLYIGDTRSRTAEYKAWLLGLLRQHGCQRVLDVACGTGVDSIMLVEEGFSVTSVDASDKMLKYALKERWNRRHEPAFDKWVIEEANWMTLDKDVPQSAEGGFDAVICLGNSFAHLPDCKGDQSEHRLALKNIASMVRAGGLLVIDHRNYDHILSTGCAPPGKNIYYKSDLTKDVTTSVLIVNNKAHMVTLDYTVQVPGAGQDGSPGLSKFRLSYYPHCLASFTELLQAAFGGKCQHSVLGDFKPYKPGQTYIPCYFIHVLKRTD
Outline: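 H7GPL cells (Huh7 carrying a stable lentiviral GNMT promoter–luciferase reporter, kept in 1 μg/mL puromycin) treated with compound for 24 h, then luciferase measured. Luciferase activity normalised to cell viability and expressed as fold over solvent control; means ± SD, n = 3.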

[2] = biological target: T1, Glycine N-methyltransferase (Homo sapiens); assay: Induction of GNMT in human H7GPL cells assessed as fold increase in promoter-driven luciferase reporter expression at 10 uM measured after 24 hrs by luminescence assay relative to control; type: cell-based; details: filed as activator
Huh-7 [3] = assay: Induction of GNMT mRNA expression in human Huh-7 cells at 2.5 uM measured after 24 hrs by qRT-PCR analysis; type: functional, cell-based
Outline: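 Huh7 cells exposed to 2.5 μM for 24 h, then RNA harvested. GNMT mRNA quantified by qRT-PCR, normalised to an internal control and expressed as fold over solvent control; means ± SD, n = 3.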

Huh-7 [4] = assay: Induction of GNMT protein expression in human Huh-7 cells at 2.5 uM measured after 24 hrs; type: functional, cell-based
[5] = Toxicity in mouse xenografted with human Huh-7 cells assessed as body weight at 25 to 300 mg/kg, po treated for 30 days; type: organism-based; details: in vivo, 720 h, dose 25-300 mg/kg, time 30 day
Outline: (§1)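 Female Balb/c nude mice, 5–6 weeks old, injected subcutaneously in the right flank with 1 × 10⁶ Huh7 cells. Once tumors were palpable, animals were randomised and dosed orally every day for 30 days at 25, 100 or 300 mpk, or vehicle; sorafenib 25 mpk as reference group. Tumors measured by caliper throughout; body weight recorded during treatment.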

Huh-7 [6] = assay: Antitumor activity against human Huh-7 cells xenografted in mouse tumor model assessed as inhibition of tumor growth at 25 to 300 mg/kg, po treated for 30 days; type: functional, organism-based; details: dose 25-300 mg/kg, time 30.0 day; outline: as §1
[7] = biological target: T1, Glycine N-methyltransferase (Homo sapiens); assay: Induction of GNMT in human H7GPL cells assessed as fold increase in promoter-driven luciferase reporter expression measured after 24 hrs by luminescence assay relative to control; type: cell-based; details: filed as activator, dose 0.15-10 µM
[8] = Cytotoxicity against human H7GPL cells at 10 uM measured after 72 hrs by MTS assay; type: toxicity, cell-based
Outline: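 H7GPL-1 cells seeded at 3 × 10³ per well overnight, then exposed to 10 μM compound for 72 h. Medium replaced with MTS/PMS reagent (20:1) and incubated 1.5 h at 37 °C in 5% CO2; absorbance read at 490 nm. Viability expressed relative to control, where 100% means no cytotoxicity.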

HepG2 [9] = assay: Effect on HDAC1 protein expression in human HepG2 cells at 0.6 to 10 uM incubated for 24 hrs by immunoblot analysis; type: functional, cell-based; details: dose 0.6-10 µM
Outline: (§2)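 Huh7 or HepG2 cells exposed to the indicated concentrations for 24 h. Lysates prepared in RIPA buffer with phosphatase inhibitors (10 mM Na3VO4, 1 mM NaF, 5 mM NaPPi) and protease inhibitor cocktail; protein quantified by Bio-Rad assay. HDAC1 and HDAC2 detected by immunoblot, with GAPDH as loading control.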

[10] = Toxicity in NOD-SCID mouse assessed as organ morphology at 10 to 25 mg/kg, po treated for 30 days; type: organism-based; details: in vivo, 720 h, dose 10-25 mg/kg, time 30 day
Outline: (§3)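 Huh7 cells (1 × 10⁶) were injected subcutaneously into the right flank of five- to six-week-old female mice. Once tumours were palpable, mice were randomised and dosed orally every day for 30 days at 10 or 25 mpk, with vehicle and sorafenib (25 mpk) groups alongside. Survival, body weight, liver function tests and organ morphology were monitored during treatment.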

[11] = Toxicity in NOD-SCID mouse assessed as body weight at 10 to 25 mg/kg, po treated for 30 days; type: organism-based; details: in vivo, 720 h, dose 10-25 mg/kg, time 30 day; outline: as §3
[12] = Toxicity in NOD-SCID mouse assessed as survival at 10 to 25 mg/kg, po treated for 30 days; type: organism-based; details: in vivo, 720 h, dose 10-25 mg/kg, time 30 day; outline: as §3
[13] = Toxicity in NOD-SCID mouse assessed as liver function at 10 to 25 mg/kg, po treated for 30 days; type: organism-based; details: in vivo, 720 h, dose 10-25 mg/kg, time 30 day; outline: as §3
HepG2 [14] = assay: Inhibition of colony formation in human HepG2 cells after 10 days by crystal violet staining based assay; type: functional, cell-based; details: dose 0.6-10 µM, time 10.0 day
Outline: (§4)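 Cells seeded at 1 × 10⁴ per well overnight in six-well plates, then exposed to the specified drug concentrations for 10 days at 37 °C in 5% CO2. Surviving colonies stained with crystal violet and counted; means ± SD, n = 3.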

HepG2 [15] = assay: Antiproliferative activity against human HepG2 cells assessed as inhibition of cell growth incubated for 72 hrs by Alamar blue assay; type: functional, cell-based; details: dose 0.3-80 µM
Outline: (§5)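 Cells seeded in 96-well plates and exposed to a range of drug concentrations for 72 h; Alamar Blue added for a further 4 h. Viable cells expressed as percentage of solvent-treated control; means ± SD, n = 3. Cells kept in DMEM with 10% FBS, 2 mM L-glutamine, 0.1 mM non-essential amino acids and antibiotics at 37 °C in humidified CO2.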

Huh-7 [16] = assay: Effect on HDAC1 protein expression in human Huh-7 cells at 0.6 to 10 uM incubated for 24 hrs by immunoblot analysis; type: functional, cell-based; details: dose 0.6-10 µM; outline: as §2
[17] = Drug uptake in NOD-SCID mouse assessed as compound level in liver tissue at 25 mg/kg, po treated for 30 days; details: in vivo, 720 h
Huh-7 [18] = assay: Increase in p21 expression in human Huh-7 cells at 0.6 to 10 uM incubated for 24 hrs by qRT-PCR analysis; details: dose 0.6-10 µM
Hep 3B2 = assay: Antiproliferative activity against human Hep3B cells assessed as inhibition of cell growth incubated for 72 hrs by Alamar blue assay; type: functional, cell-based; details: dose 0.3-80 µM; outline: as §5
HepG2 [19] = assay: Inhibition of MYC mRNA expression in human HepG2 cells at 0.6 to 10 uM incubated for 24 hrs by immunoblot analysis; type: functional, cell-based; details: dose 0.6-10 µM, in the assay text read “qRT-PCR analysis” for “immunoblot analysis”
Outline: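 Huh7 or HepG2 cells treated with the indicated concentrations for 24 h. Myc mRNA measured by qRT-PCR and expressed as fold over solvent control; means ± SD, n = 3.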

Huh-7 [20] = assay: Inhibition of colony formation in human Huh-7 cells after 10 days by crystal violet staining based assay; type: functional, cell-based; details: dose 0.6-10 µM, time 10.0 day; outline: as §4
Huh-7 [21] = assay: Antiproliferative activity against human Huh-7 cells assessed as inhibition of cell growth incubated for 72 hrs by Alamar blue assay; type: functional, cell-based; details: dose 0.3-80 µM; outline: as §5
HepG2 [22] = assay: Effect on HDAC2 protein expression in human HepG2 cells at 0.6 to 10 uM incubated for 24 hrs by immunoblot analysis; type: functional, cell-based; details: dose 0.6-10 µM; outline: as §2
Huh-7 [23] = assay: Reduction in MYC protein expression in tumor of mouse xenografted with human Huh-7 cells at 10 to 25 mg/kg, po treated for 30 days; type: functional, organism-based; details: dose 10-25 mg/kg, time 30.0 day
Outline: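 Tumors taken from Huh7 xenografted nude mice dosed orally every day at 10 or 25 mpk. Tumor lysates prepared in RIPA buffer containing phosphatase and protease inhibitors. MYC and GNMT detected by immunoblot with β-actin as loading control; n = 6 mice per group.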

Huh-7 [24] = assay: Antitumor activity against human Huh-7 cells xenografted in mouse tumor model assessed as reduction in tumor volume at 10 to 25 mg/kg, po treated for 30 days; type: functional, organism-based; details: dose 10-25 mg/kg, time 30.0 day
Outline: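 Huh7 xenografts (1 × 10⁶ cells s.c., right flank) in female Balb/c nude mice aged 5–6 weeks. After tumors became palpable, mice were randomised and dosed orally every day at 10 or 25 mpk, or solvent; sorafenib 25 mpk as comparator. Caliper monitoring of tumor growth over about 4 weeks; mean ± SE, n = 6.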

Huh-7 [25] = assay: Effect on HDAC2 protein expression in human Huh-7 cells at 0.6 to 10 uM incubated for 24 hrs by immunoblot analysis; type: functional, cell-based; details: dose 0.6-10 µM; outline: as §2

| Compound | fold change (FC) [1] | fold change (FC) [2] | other results |
| --- | --- | --- | --- |
| C/C(=N\NC(=O)c1ccccc1N)c1ccccn1 | 0.93 | 11 |  |
| COc1ccc(/C(C)=N/NC(=O)c2cc3ccccc3cc2O)cc1 | 1.2 | 0.9 |  |
| COc1ccccc1C(=O)N/N=C(\C)c1ccccn1 | 1.72 | 1.31 |  |
| O=C(N/N=C/c1cccs1)c1cc2ccccc2cc1O | 0.12 | 1.36 |  |
| C/C(=N\NC(=O)c1ccccc1)c1ccccn1 | 0.59 | 6.96 |  |
| C/C(=N\NC(=O)c1cc2ccccc2cc1O)c1ccccn1 | 6.7 |  | Activity (Huh-7 [3]): Active; Activity (Huh-7 [4]): Active; Activity [5]: Non-Toxic; inhibition (Huh-7 [6]): Active; Activity [7]: Dose-Dependent Effect; Activity [8]: Non-Toxic |
| O=C(N/N=C/c1ccc2ccccc2n1)c1cc2ccccc2cc1O | 1.11 | 1.01 |  |
| C/C(=N\NC(=O)c1cc2ccccc2cc1O)c1ccc[nH]1 | 1.22 | 1.04 |  |
| O=C(NN=C(c1ccccn1)c1ccccn1)c1ccccc1O | 4.55 | 5.86 |  |
| C/C(=N\NC(=O)c1cccc(O)c1)c1ccccn1 | 13.3 | 6.66 |  |
| O=C(NN=C(c1ccccn1)c1ccccn1)c1ccc(O)cc1O | 4.7 | 1.14 |  |
| C/C(=N\NC(=O)c1cc2ccccc2cc1O)c1ccc2ccccc2n1 | 3.31 | 0.99 |  |
| C/C(=N\NC(=O)c1c(O)cccc1O)c1ccccn1 | 0.61 | 11 |  |
| O=C(N/N=C/c1ccccn1)c1cc2ccccc2cc1O | 1.79 | 1.09 |  |
| C/C(=N\NC(=O)c1cc2ccccc2cc1O)c1ccco1 | 1.42 | 1.18 |  |
| C/C(=N\NC(=O)c1ccc(O)cc1O)c1ccccn1 | 4.88 | 1.5 |  |
| O=C(N/N=C/c1ccc[nH]1)c1cc2ccccc2cc1O | 1.19 | 1.56 |  |
| C/C(=N\NC(=O)c1cc2ccccc2cc1O)c1ccc([N+](=O)[O-])cc1 | 1.01 | 0.9 |  |
| O=C(N/N=C/c1ccccn1)c1ccccc1O | 1.4 | 0.88 |  |
| Cc1ccc(COc2ccc3ccc(=O)oc3c2)cc1 |  |  | Activity [8]: Non-Toxic |
| c1ccc(-n2ncc3c(N4CCC5(CC4)OCCO5)ncnc32)cc1 |  |  | Activity [8]: Non-Toxic |
| O=C(N/N=C/c1ccco1)c1cc2ccccc2cc1O | 1.22 | 1.04 |  |
| c1ccc(OCc2nc3ccccc3s2)cc1 [2-(PHENOXYMETHYL)BENZOTHIAZOLE] |  |  | Activity [8]: Non-Toxic |
| C/C(=N\NC(=O)c1cc2ccccc2cc1O)c1ccccc1 | 1.16 | 1.37 |  |
| C/C(=N\NC(=O)c1cccnc1N)c1ccccn1 | 11.1 | 8.26 | Activity (HepG2 [9]): inactive; Activity [10]: Non-Toxic; Activity [11]: Non-Toxic; Activity [12]: Non-Toxic; Activity [13]: Non-Toxic; inhibition (HepG2 [14]): Dose-Dependent Effect; Activity (HepG2 [15]): Dose-Dependent Effect; Activity (Huh-7 [16]): inactive; Drug uptake [17]: Active; Activity (Huh-7 [18]): Active; Activity (Hep 3B2): Dose-Dependent Effect; inhibition (HepG2 [19]): Active; inhibition (Huh-7 [20]): Dose-Dependent Effect; Activity (Huh-7 [21]): Dose-Dependent Effect; Activity (HepG2 [22]): inactive; Activity (Huh-7 [23]): Active; inhibition (Huh-7 [24]): Active; Activity (Huh-7 [25]): inactive |
| C/C(=N\NC(=O)c1cc2ccccc2cc1O)c1cccnc1 | 1.33 | 1.15 |  |
| O=C(NN=C(c1ccccn1)c1ccccn1)c1cc2ccccc2cc1O | 7.56 | 5.94 |  |
| C/C(=N\NC(=O)c1ccccc1O)c1ccccn1 | 0.38 | 9.79 |  |
| C/C(=N\NC(=O)c1cc2ccccc2cc1O)c1cccs1 | 1.24 | 1.42 |  |
